Results published in ChEMBL document CHEMBL1154824, “Synthesis and biological activity of derivatives of the marine quinone avarone” (Eur J Med Chem, 2010).
Converted amounts (≈) assume the structure as drawn. The source made the active and inactive calls. The rule behind the calls is not given here.

What was measured:
HeLa = assay: Cytotoxicity against human HeLa cells assessed as decrease in total cellular protein by kenacid blue R binding method; format: functional, cell-based
[1] = Cytotoxicity against human Fem-X cells assessed as decrease in total cellular protein by kenacid blue R binding method; format: functional, cell-based
K562 [2] = assay: Cytotoxicity against human K562 cells by MTT assay; format: functional, cell-based
CCRF-CEM = assay: Cytotoxicity against human CCRF-CEM cells after 48 hrs by sulforhodamine B assay; format: functional
In short: (§1)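 Tested at NIH-NCI against the 60 human tumor cell line panel. Each line was exposed to at least five concentrations for 48 h. Growth and survival were read by the sulforhodamine test.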

K562 [3] = assay: Cytotoxicity against human K562 cells after 48 hrs by sulforhodamine B assay; format: functional; conditions: K562, 48 h; in short: as §1
MOLT-4 = assay: Cytotoxicity against human MOLT4 cells after 48 hrs by sulforhodamine B assay; format: functional; conditions: MOLT-4, 48 h; in short: as §1
RPMI-8226 = assay: Cytotoxicity against human RPMI8226 cells after 48 hrs by sulforhodamine B assay; format: functional; conditions: RPMI-8226, 48 h; in short: as §1
HOP-92 = assay: Cytotoxicity against human HOP92 cells after 48 hrs by sulforhodamine B assay; format: functional; conditions: HOP-92, 48 h; in short: as §1
NCI-H23 = assay: Cytotoxicity against human NCI-H23 cells after 48 hrs by sulforhodamine B assay; format: functional; conditions: NCI-H23, 48 h; in short: as §1
LOX IMVI = assay: Cytotoxicity against human LOXIMVI cells after 48 hrs by sulforhodamine B assay; format: functional; in short: as §1
SK-MEL-2 = assay: Cytotoxicity against human SK-MEL-2 cells after 48 hrs by sulforhodamine B assay; format: functional; conditions: SK-MEL-2, 48 h; in short: as §1
IGROV-1 = assay: Cytotoxicity against human IGROV1 cells after 48 hrs by sulforhodamine B assay; format: functional; conditions: IGROV-1, 48 h; in short: as §1
RXF 393 = assay: Cytotoxicity against human RXF393 cells after 48 hrs by sulforhodamine B assay; format: functional; conditions: RXF 393, 48 h; in short: as §1
MCF7 = assay: Cytotoxicity against human MCF7 cells after 48 hrs by sulforhodamine B assay; format: functional; conditions: MCF7, 48 h; in short: as §1
MDA-MB-435 = assay: Cytotoxicity against human MDA-MB-435 cells after 48 hrs by sulforhodamine B assay; format: functional; conditions: MDA-MB-435, 48 h; in short: as §1
T47D = assay: Cytotoxicity against human T47D cells after 48 hrs by sulforhodamine B assay; format: functional; in short: as §1
[4] = Cytotoxicity against human colon cancer cells after 48 hrs by sulforhodamine B assay; format: functional; conditions: Cancer cell lines; in short: as §1
[5] = Cytotoxicity against human CNS cancer cells after 48 hrs by sulforhodamine B assay; format: functional; conditions: Cancer cell lines; in short: as §1
[6] = Cytotoxicity against human prostate cancer cells after 48 hrs by sulforhodamine B assay; format: functional; conditions: Cancer cell lines; in short: as §1
Staphylococcus aureus = assay: Antibacterial activity against Staphylococcus aureus ATCC 25923 by serial dilution method; format: functional
Escherichia coli = assay: Antibacterial activity against Escherichia coli ATCC 35218 by serial dilution method; format: functional
Artemia salina = assay: Toxicity against freshly hatched nauplii of brine shrimp after 24 hrs; format: organism-based; conditions: in vivo
PBMC [7] = assay: Cytotoxicity against human PBMC cells by MTT assay; format: cell-based
PBMC [8] = assay: Cytotoxicity against human phytohemagglutininin-stimulated PBMC cells assessed as growth inhibition by MTT assay; format: cell-based
[9] = test system: Human immunodeficiency virus; assay: Antiviral activity against HIV infected in human T4 lymphocytes assessed as protection from HIV-induced cytopathogenicity at 2 uM; format: functional
[10] = Cytotoxicity against human T4 lymphocytes

Structure (SMILES)	IC50 (HeLa) [µM]	IC50 [1] [µM]	IC50 (K562 [2]) [µM]	MIC (Staphylococcus aureus)	MIC (Escherichia coli)	LC50 (Artemia salina)	IC50 (PBMC [7]) [µM]	IC50 (PBMC [8]) [µM]	also measured
CC1=CCC[C@H]2[C@](C)(CC3=CC(=O)C4=C(SCCS4)C3=O)[C@@H](C)CC[C@]12C	> 100	75	91	inactive	100 µg/mL (≈ 248 µM)	2045 ppm	–	–	GI50 (CCRF-CEM): 11 µM; GI50 (K562 [3]): 20 µM; GI50 (MOLT-4): 21.4 µM; GI50 (RPMI-8226): 14.1 µM; GI50 (HOP-92): 31.6 µM; GI50 (NCI-H23): 13.2 µM; GI50 (LOX IMVI): 11.2 µM; GI50 (SK-MEL-2): 1.7 µM; GI50 (IGROV-1): 32.4 µM; GI50 (RXF 393): 18.6 µM; GI50 (MCF7): 20.4 µM; GI50 (MDA-MB-435): 8.13 µM; GI50 (T47D): > 100 µM; GI50 [4]: > 10 µM; GI50 [5]: > 10 µM; GI50 [6]: > 10 µM
C[C@H]1c2cccc(O)c2C(=O)C2=C(O)[C@]3(O)C(=O)C(C(N)=O)=C(O)[C@@H](N(C)C)[C@@H]3[C@@H](O)[C@@H]21.O [DOXYCYCLINE]	–	–	–	4 µg/mL	2 µg/mL	–	–	–	–
CC1=CCC[C@H]2[C@](C)(CC3=CC(=O)C=CC3=O)[C@@H](C)CC[C@]12C [AVARONE]	26.8	23.9	4.9	6.25 µg/mL (≈ 20 µM)	25 µg/mL (≈ 80 µM)	0.14 ppm	4.8	4.5	–
CNC1=CC(=O)C(C[C@]2(C)[C@@H](C)CC[C@]3(C)C(C)=CCC[C@@H]23)=CC1=O	12.6	2.4	9.3	inactive	inactive	0.34 ppm	> 100	> 100	–
CC1=CCC[C@H]2[C@](C)(CC3=CC(=O)C=C(Sc4ccccc4)C3=O)[C@@H](C)CC[C@]12C	54.8	41.5	17.4	12.5 µg/mL (≈ 29.7 µM)	inactive	32.33 ppm	–	–	–
CCCCSC1=CC(=O)C(C[C@]2(C)[C@@H](C)CC[C@]3(C)C(C)=CCC[C@@H]23)=CC1=O	25.1	24.4	12.5	25 µg/mL (≈ 62.4 µM)	inactive	0.92 ppm	–	–	–
CC1=CCC[C@H]2[C@](C)(CC3=CC(=O)C(SCC(C)C)=CC3=O)[C@@H](C)CC[C@]12C	98	89.5	39	50 µg/mL (≈ 125 µM)	25 µg/mL (≈ 62.4 µM)	0.17 ppm	–	–	GI50 (CCRF-CEM): 1.35 µM; GI50 (K562 [3]): 4.47 µM; GI50 (MOLT-4): 2.29 µM; GI50 (RPMI-8226): 3.8 µM; GI50 (HOP-92): 4.79 µM; GI50 (NCI-H23): 5.5 µM; GI50 (LOX IMVI): 4.07 µM; GI50 (SK-MEL-2): 20.9 µM; GI50 (IGROV-1): 10 µM; GI50 (RXF 393): 6.76 µM; GI50 (MCF7): 7.24 µM; GI50 (MDA-MB-435): 15.5 µM; GI50 (T47D): 2.63 µM; GI50 [4]: > 10 µM; GI50 [5]: > 10 µM; GI50 [6]: > 10 µM; Activity [9]: 28.5%; Activity [10]: Toxic
CC1=CCC[C@H]2[C@](C)(CC3=CC(=O)C(Sc4ccccc4)=CC3=O)[C@@H](C)CC[C@]12C	45	42.5	15.2	12.5 µg/mL (≈ 29.7 µM)	inactive	30.21 ppm	9.9	11.2	GI50 (CCRF-CEM): 3.89 µM; GI50 (K562 [3]): 19.5 µM; GI50 (MOLT-4): 2.57 µM; GI50 (RPMI-8226): 20.4 µM; GI50 (HOP-92): 17 µM; GI50 (NCI-H23): 14.8 µM; GI50 (LOX IMVI): 13.5 µM; GI50 (SK-MEL-2): 20 µM; GI50 (IGROV-1): 16.2 µM; GI50 (RXF 393): 16.2 µM; GI50 (MCF7): 22.4 µM; GI50 (MDA-MB-435): 17 µM; GI50 (T47D): 20.4 µM; GI50 [4]: > 10 µM; GI50 [5]: > 10 µM; GI50 [6]: > 10 µM; Activity [9]: 12.5%; Activity [10]: Toxic
CC1CCC[C@H]2[C@](C)(CC3=CC(=O)C(Cl)=CC3=O)[C@@H](C)CC[C@]12C (stereo not given in full)	34.1	32.2	11.2	50 µg/mL (≈ 143 µM)	25 µg/mL (≈ 71.7 µM)	0.65 ppm	–	–	–
CC1=CCC[C@H]2[C@](C)(CC3=CC(=O)C(SC(C)(C)C)=CC3=O)[C@@H](C)CC[C@]12C	37	38	25.7	50 µg/mL (≈ 125 µM)	inactive	0.89 ppm	21.7	20.8	–
CCCSC1=CC(=O)C(C[C@]2(C)[C@@H](C)CC[C@]3(C)C(C)=CCC[C@@H]23)=CC1=O	97	89.5	45.5	50 µg/mL (≈ 129 µM)	inactive	0.2 ppm	–	–	–
COC1=CC(=O)C=C(C[C@]2(C)[C@@H](C)CC[C@]3(C)C(C)=CCC[C@@H]23)C1=O	13.3	9.8	2.1	25 µg/mL (≈ 73 µM)	50 µg/mL (≈ 146 µM)	0.02 ppm	5.9	5.5	–
CC1=CCC[C@H]2[C@](C)(Cc3cc(O)ccc3O)[C@@H](C)CC[C@]12C [AVAROL]	19.7	21.7	7.3	12.5 µg/mL (≈ 39.7 µM)	inactive	0.18 ppm	3	3.2	–
CC1=CCC[C@H]2[C@](C)(CC3=CC(=O)C(SC(C)C)=CC3=O)[C@@H](C)CC[C@]12C	67	86	47.5	inactive	inactive	0.44 ppm	–	–	–
CCCCCCCCSC1=CC(=O)C(C[C@]2(C)[C@@H](C)CC[C@]3(C)C(C)=CCC[C@@H]23)=CC1=O	> 100	> 100	> 100	inactive	25 µg/mL (≈ 54.7 µM)	Not Active	–	–	–
